# Assay results of several laboratories.
# Each line is one published result; the experiments were not run side by side.
# Palmitoyl-protein thioesterase 1: Palmitoyl-protein thioesterase 1 (Homo sapiens, UniProt P50897)
# Transmembrane protease serine 6: Transmembrane protease serine 6 (Homo sapiens, UniProt Q8IU80)
SMILES,target,test,conditions,measurement,value
COc1cc(-c2cncc3c2CN(C)Cc2cc(N4CCNCC4)ccc2-3)cc(OC)c1OC,"Epidermal growth factor receptor (EGFR, Homo sapiens, UniProt P00533, L858R)","enzyme activity, inhibitor",1 µM,remaining activity,36%
CNc1ncc2c(/C=C/C(=O)N3CCC(OC)CC3)nn(Cc3cccc(C(F)(F)F)c3)c2n1,"Epidermal growth factor receptor (EGFR, Homo sapiens, UniProt P00533)","enzyme activity, inhibitor, radiometric",1 µM,remaining activity,108%
O=C([O-])CCCCCCCNC(=O)c1ccccc1O.[Na+],Palmitoyl-protein thioesterase 1,"enzyme activity, inhibitor",125 µM,inhibition,9.21%
C=CCCCCCC(C)(NC(=O)[C@H](Cc1cscn1)NC(=O)CCc1ccccc1)C(=O)N[C@@H](CCCNC(=N)N)C(=O)c1nc2ccccc2s1 (stereo partly shown),Transmembrane protease serine 6,"enzyme activity, inhibitor",0.1 µM,remaining activity,101%
C=CC(=O)N1CCC(COCC(=O)N2CCN(c3nc(-c4cnc(N)nc4C(F)F)nc(N4CCOC[C@@H]4C)n3)CC2)CC1,"Ribosomal protein S6 kinase alpha-2, C-terminal kinase domain (RPS6KA2, Homo sapiens, UniProt Q15349)","binding, competition with immobilised ligand",1 µM,remaining binding,90%
CC1CNC(=O)NC1=O (stereo not shown),Palmitoyl-protein thioesterase 1,"enzyme activity, inhibitor",125 µM,inhibition,-1.19%
CC(C)[C@@H](NC(=O)[C@H](Cc1cscn1)NC(=O)CCc1ccccc1)C(=O)N[C@@H](CCCNC(=N)N)C(=O)c1nc2ccccc2s1,Transmembrane protease serine 6,"enzyme activity, inhibitor",0.1 µM,remaining activity,68%
O=C(CCCN1CC=C(n2c(=O)[nH]c3ccccc32)CC1)c1ccc(F)cc1,Palmitoyl-protein thioesterase 1,"enzyme activity, inhibitor",125 µM,inhibition,1.07%
CC(C)C[C@@H](C(=O)N[C@@H](CCCNC(=N)N)C(=O)c1nc2ccccc2s1)N(C)C(=O)[C@H](Cc1cscn1)NC(=O)CCc1ccccc1,Transmembrane protease serine 6,"enzyme activity, inhibitor",0.1 µM,remaining activity,19%
Cc1cc([C@@H](C)Nc2ccccc2C(=O)O)c2nc(N3CCC(F)(F)CC3)c(C#N)c(=O)n2c1,"Serine/threonine-protein kinase B-raf (BRAF, Homo sapiens, UniProt P15056)","binding, competition with immobilised ligand",10 µM,remaining binding,74%
